Measured values: ChEMBL document CHEMBL1143802, “Synthesis and biological evaluation of some 6-substituted purines” (Eur J Med Chem, 2007)

What was measured:
Leishmania chagasi = assay: Antileishmanial activity against Leishmania chagasi MHOM/Br/74/PP75 promastigotes by MTT colorimetric method; assay type: functional, organism-based
Summary of the method: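 Log-phase promastigotes kept at 24 °C in Medium 199 plus 10% fetal bovine serum. Seeded at 3 million cells/mL and held 1 h at 24 °C before compound addition in water or DMSO (up to 1% v/v). Each concentration run in triplicate over a three-day incubation. Viability measured by MTT; IC50 is the concentration giving 50% growth inhibition.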

Leishmania amazonensis = assay: Antileishmanial activity against Leishmania amazonensis MHOM/Br/75/Josefa promastigotes by MTT colorimetric method; assay type: functional, organism-based
Summary of the method: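 Log-phase promastigotes grown at 24 °C in Warren's medium (brain heart infusion with hemin and folic acid) plus 10% fetal bovine serum. Seeded at 2 million cells/mL and preincubated 1 h at 24 °C. Compounds added in water or DMSO (up to 1% v/v), each concentration in triplicate. Incubated three days, viability read by MTT, and IC50 taken as 50% growth inhibition.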

## c1nc(SCCCNC2CCCCC2)c2nc[nH]c2n1
Leishmania chagasi
  IC50: > 227 µM
Leishmania amazonensis
  IC50: > 227 µM

## NCCSCCCSc1ncnc2[nH]cnc12
Leishmania chagasi
  IC50: > 227 µM
Leishmania amazonensis
  IC50: 50 µM

## O=C(O)CSc1ncnc2[nH]cnc12
Leishmania chagasi
  IC50: > 227 µM
Leishmania amazonensis
  IC50: 39 µM

## O=C1c2ccccc2C(=O)N1CCCCSc1ncnc2[nH]cnc12
Leishmania chagasi
  IC50: > 227 µM
Leishmania amazonensis
  IC50: > 227 µM

## ClCCCSc1ncnc2[nH]cnc12
Leishmania chagasi
  IC50: > 227 µM
Leishmania amazonensis
  IC50: 50 µM

## CO[C@@H]1O[C@H](CSc2ncnc3[nH]cnc23)[C@H]2OC(C)(C)O[C@@H]12
Leishmania chagasi
  IC50: > 227 µM
Leishmania amazonensis
  IC50: > 227 µM

## NCCNCCCSc1ncnc2[nH]cnc12
Leishmania chagasi
  IC50: > 227 µM
Leishmania amazonensis
  IC50: > 227 µM

## CC1(C)O[C@H]2[C@@H](O1)[C@@H](CSc1ncnc3[nH]cnc13)O[C@@H]1OC(C)(C)O[C@@H]12
Leishmania chagasi
  IC50: > 227 µM
Leishmania amazonensis
  IC50: > 227 µM

## CO[C@@H]1O[C@H](CSc2ncnc3[nH]cnc23)[C@@H](O)[C@H]1O
Leishmania chagasi
  IC50: > 227 µM
Leishmania amazonensis
  IC50: 29 µM

## CCOC(=O)CSc1ncnc2[nH]cnc12
Leishmania chagasi
  IC50: > 227 µM
Leishmania amazonensis
  IC50: > 227 µM

## CC1(C)O[C@H]2[C@H]3OC(C)(C)O[C@]3(CSc3ncnc4[nH]cnc34)OC[C@H]2O1
Leishmania chagasi
  IC50: > 227 µM
Leishmania amazonensis
  IC50: > 227 µM

## C[C@@H]1[C@H](O)[C@@H](C)/C=C/C=C/C=C/C=C/C=C/C=C/C=C/[C@H](O[C@@H]2O[C@H](C)[C@@H](O)[C@H](N)[C@@H]2O)C[C@@H]2O[C@](O)(C[C@@H](O)C[C@@H](O)[C@H](O)CC[C@@H](O)C[C@@H](O)CC(=O)O[C@H]1C)C[C@H](O)[C@H]2C(=O)O [AMPHOTERICIN B]
Leishmania chagasi
  IC50: 1.9 µM
Leishmania amazonensis
  IC50: 0.9 µM

## Sc1ncnc2nc[nH]c12 [MERCAPTOPURINE ANHYDROUS]
Leishmania chagasi
  IC50: > 227 µM
Leishmania amazonensis
  IC50: > 227 µM
